Columns and labels:
Plasmodium falciparum [1] = assay: ST_JUDE: Plasmodium falciparum 3D7 EC50 (uM) as measured by SYBR green dye; format: functional, organism-based
Plasmodium falciparum [2] = assay: ST_JUDE: Plasmodium falciparum K1 EC50 (uM) as measured by SYBR green dye; format: functional, organism-based
Plasmodium falciparum [3] = assay: ST_JUDE: Cytotoxicity against Plasmodium falciparum 3D7; format: functional, organism-based
Summary of the method: (§1)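 Asexual P. falciparum grown in human erythrocytes, exposed to compounds for 72 h, and growth read as the DNA quantity in treated versus control cultures. Dose-response run at 12 concentrations from 10 μM to 5 nM.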

Plasmodium falciparum [4] = assay: ST_JUDE: Cytotoxicity against Plasmodium falciparum K1; format: functional, organism-based; summary of the method: as §1
Plasmodium falciparum [5] = assay: ST_JUDE: Cytotoxicity against Plasmodium falciparum V1/S; format: functional, organism-based
Toxoplasma gondii = assay: ST_JUDE: Growth inhibition of to Toxoplasma gondii, in human U-2OS cells, as measured by luciferase.; format: functional, organism-based; conditions: RH, U2OS
Summary of the method: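 T. gondii parasites engineered to express luciferase; drug sensitivity read by luminescence.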

Trypanosoma brucei = assay: ST_JUDE: Cytotoxicity using luciferase to measure ATP as an indicator of the viability of Trypanosoma brucei; format: functional, organism-based
Leishmania major = assay: ST_JUDE: Cytotoxicity using Alamar Blue to measure viability of Leishmania major; format: functional, organism-based
Summary of the method: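 L. major promastigotes; drug susceptibility read with Alamar Blue.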

[6] = ST_JUDE: Cytotoxicity using luciferase to measure ATP as an indicator of the viability of human foreskin fibroblast cells (BJ); format: toxicity, cell-based
[7] = ST_JUDE: Cytotoxicity using luciferase to measure ATP as an indicator of the viability of human epithelial hepatocellular carcinoma cells (HepG2); format: toxicity, cell-based
[8] = ST_JUDE: Cytotoxicity using luciferase to measure ATP as an indicator of the viability of human epithelial embryonic kidney cells (HEK293); format: toxicity, cell-based
[9] = ST_JUDE: Cytotoxicity using luciferase to measure ATP as an indicator of the viability of human Burkitt''s lymphoma lymphoblast cells (Raji); format: toxicity, cell-based
Plasmodium falciparum [10] = assay: ST_JUDE: Cytotoxicity against Plasmodium falciparum Dd2; format: functional, organism-based
Plasmodium falciparum [11] = assay: ST_JUDE: Cytotoxicity against Plasmodium falciparum W2; format: functional, organism-based
Plasmodium falciparum [12] = assay: ST_JUDE: Cytotoxicity against Plasmodium falciparum SB-A6; format: functional, organism-based
Plasmodium falciparum [13] = assay: ST_JUDE: Cytotoxicity against Plasmodium falciparum D10 transfected with yeast DHOD; format: functional, organism-based

Compound | EC50 (Plasmodium falciparum [1]) | EC50 (Plasmodium falciparum [2]) | EC50 (Plasmodium falciparum [3]) | EC50 (Plasmodium falciparum [4]) | EC50 (Plasmodium falciparum [5]) | EC50 (Toxoplasma gondii) | EC50 (Trypanosoma brucei) | EC50 (Leishmania major) | EC50 [6] | EC50 [7] | EC50 [8] | EC50 [9] | EC50 (Plasmodium falciparum [10]) | EC50 (Plasmodium falciparum [11]) | EC50 (Plasmodium falciparum [12]) | EC50 (Plasmodium falciparum [13])
CC(=O)c1cccc(NC(=O)C2c3ccccc3C(=O)N(CC(C)C)C2c2cccs2)c1 (stereo not given) | 0.196 µM | 0.284 µM | 0.363 µM | 0.357 µM | 0.371 µM | > 23.7 µM | 5.85 µM | > 18.5 µM | > 43.2 µM | > 43.2 µM | > 43.2 µM | > 43.2 µM | 0.392 µM | > 11.1 µM | 0.414 µM | 0.411 µM
Cc1ccc(C)c(NC(=O)CC2C(=O)N(c3ccccc3)C(=S)N2Cc2ccco2)c1 (stereo not given) | 0.259 µM | 0.395 µM | 2.51 µM | 2.72 µM | 0.361 µM | > 24.1 µM | > 42.3 µM | > 18.9 µM | > 44.1 µM | > 44.1 µM | > 44.1 µM | 41 µM | 0.428 µM | 0.292 µM | 0.385 µM | 0.449 µM
COc1ccc(C2CC(=O)C3=C(C2)NC(=O)CC3c2ccc(Br)cc2)cc1OC (stereo not given) | 1.14 µM | 0.65 µM | 1.04 µM | 1.11 µM | 1.78 µM | > 26 µM | 25.6 µM | > 20.3 µM | > 47.5 µM | > 47.5 µM | > 47.5 µM | > 47.5 µM | 0.75 µM | 7.74 µM | 1.49 µM | 1.78 µM
Cc1oc2c(c1C(=O)NCCC(C)C)C(=O)c1ccccc1C2=O | 7.61 µM | 0.424 µM | 1.23 µM | 1.17 µM | > 10.9 µM | > 23.3 µM | 2.38 µM | > 18.2 µM | > 42.5 µM | > 42.5 µM | > 42.5 µM | > 42.5 µM | 2.34 µM | > 10.9 µM | 1.12 µM | 0.842 µM
CCO/C(O)=C1\C(C)=NC2=C(C(=O)CC(c3ccc(OC)c(OC)c3)C2)C1c1ccccc1Cl (stereo not given) | 0.0604 µM | 0.138 µM | 0.0702 µM | 0.0913 µM | 0.118 µM | > 24.4 µM | 9.64 µM | > 19.1 µM | > 44.6 µM | > 44.6 µM | > 44.6 µM | > 44.6 µM | 0.0608 µM | 0.0165 µM | 0.0561 µM | 0.0573 µM
Cc1ccc2c(c1)S/C(=C\c1sc3ccccc3[n+]1C)N2CCO | 0.367 µM | 0.14 µM | 0.548 µM | 0.567 µM | 0.577 µM | > 13 µM | 11 µM | 0.112 µM | > 23.7 µM | > 23.7 µM | > 23.7 µM | 3.09 µM | 0.426 µM | 0.495 µM | 0.603 µM | 0.438 µM
CCCCCOc1ccc(N(C(C)=O)C2=C(N3CCCCC3)C(=O)c3ccccc3C2=O)cc1 | 0.728 µM | 0.371 µM | 0.193 µM | 0.129 µM | 0.114 µM | > 16.1 µM | 4.14 µM | > 12.6 µM | > 29.3 µM | 9.76 µM | > 29.3 µM | 4.1 µM | 0.754 µM | 0.386 µM | 0.11 µM | 0.0615 µM
CSC(=S)N/N=C(\c1ccccc1)c1ccccn1 | 0.232 µM | 0.364 µM | 0.563 µM | 0.862 µM | 0.404 µM | 1.64 µM | 2.21 µM | > 18.4 µM | > 42.9 µM | > 42.9 µM | > 42.9 µM | 0.0334 µM | 0.0008 µM | > 11 µM | 0.331 µM | 0.398 µM
O=[N+]([O-])c1cc(CN2CCN(c3cccc(C(F)(F)F)c3)CC2)c2cccnc2c1O | 1.28 µM | 1.19 µM | 0.676 µM | > 8.18 µM | > 8.18 µM | > 17.5 µM | 1.35 µM | > 13.6 µM | > 31.9 µM | > 31.9 µM | > 31.9 µM | > 31.9 µM | 0.791 µM | > 8.18 µM | 0.642 µM | 1.08 µM
CCO/C(O)=C1\C(C)=NC2=C(C(=O)CC(c3ccc(OC)c(OC)c3)C2)C1c1ccccc1C (stereo not given) | 0.102 µM | 0.135 µM | 0.0971 µM | 0.12 µM | 0.104 µM | > 23.4 µM | > 40.9 µM | > 18.3 µM | > 42.7 µM | > 42.7 µM | > 42.7 µM | > 42.7 µM | 0.0965 µM | 0.0549 µM | 0.0875 µM | 0.0877 µM
Cc1ccc(C)c(N2CCN(Cc3cc(Cl)ccc3O)CC2)c1 | 0.725 µM | 0.261 µM | 0.496 µM | 0.195 µM | 0.328 µM | > 19.7 µM | > 34.4 µM | > 15.4 µM | > 35.9 µM | > 35.9 µM | > 35.9 µM | > 35.9 µM | 0.323 µM | 1.01 µM | 0.535 µM | 0.549 µM
CCO/C(O)=C1\C(C)=NC2=C(C(=O)CC(c3ccc(OC)c(OC)c3)C2)C1c1cccc(Cl)c1 (stereo not given) | 0.716 µM | 0.226 µM | 0.831 µM | 0.487 µM | 0.902 µM | > 22.9 µM | 16.7 µM | > 17.9 µM | > 41.9 µM | > 41.9 µM | > 41.9 µM | > 41.9 µM | 1.48 µM | 1.8 µM | 0.335 µM | 0.531 µM
Cc1cccc(N2CCN(Cc3ccccc3O)CC2)c1C | 1.07 µM | 0.531 µM | 0.976 µM | 0.355 µM | 0.403 µM | > 17.9 µM | > 31.3 µM | > 14 µM | > 32.7 µM | > 32.7 µM | > 32.7 µM | > 32.7 µM | 0.626 µM | 0.951 µM | 0.0295 µM | 0.813 µM
CCO/C(O)=C1\C(C)=NC2=C(C(=O)CC(c3ccc(OC)c(OC)c3)C2)C1c1ccc([N+](=O)[O-])cc1 (stereo not given) | 0.177 µM | 0.12 µM | 0.171 µM | 0.272 µM | 0.597 µM | > 24.1 µM | 8.23 µM | > 18.8 µM | > 43.9 µM | > 43.9 µM | > 43.9 µM | > 43.9 µM | 0.6 µM | 0.239 µM | 0.228 µM | 0.267 µM
O=S(=O)(c1ccc(Cl)cc1)N1CCN(C(=S)NCc2ccco2)CC1 | 1.51 µM | 1.27 µM | 0.864 µM | 1.15 µM | 2.4 µM | > 16.5 µM | 24.9 µM | > 12.9 µM | > 30.1 µM | > 30.1 µM | > 30.1 µM | > 30.1 µM | 0.849 µM | 0.82 µM | 4.46 µM | 3.49 µM

Reference: ChEMBL document CHEMBL1154198, “Chemical genetics of Plasmodium falciparum” (Nature, 2010)
